Here are results for nine compounds from ChEMBL document CHEMBL1134236, “Anti-MRSA cephems. Part 1: C-3 substituted thiopyridinium derivatives” (Bioorg Med Chem Lett, 2001).

SMILES strings stand for the structures. Values after ≈ are worked out from the molar mass of the structure shown.

Experiment [1] concerns Staphylococcus aureus. Description: Minimum inhibitory concentration against methicillin-resistant Staphylococcus aureus (MRSA) A27223. It counts as functional. In outline:
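Broth microdilution per NCCLS in Mueller-Hinton broth with 2% NaCl. Inoculum about 5×10⁵ CFU/mL, incubated at 35 °C for 24 h. MIC is the lowest drug concentration that inhibits all visible growth.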

For experiment [2], the system named is Staphylococcus aureus. Description: Minimum inhibitory concentration against methicillin-resistant Staphylococcus aureus (MRSA) A27223 in the presence of 50% calf serum. It counts as functional. In short, it runs like this:
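NCCLS broth MIC in Mueller-Hinton broth with 2% NaCl plus 50% calf serum. Inoculum about 5×10⁵ CFU/mL, incubated at 35 °C for 24 h. Read as the lowest concentration with no visible growth.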

Experiment [3] deals with Staphylococcus aureus. Kind of experiment: Dose required for protective activity against methicillin-resistant Staphylococcus aureus (MRSA) A27223 in mouse following i.m. administration. The following applies: im, read-out: PD50.
The test system of experiment [4] is Staphylococcus aureus. Kind of experiment: Minimum inhibitory concentration against Staphylococcus aureus / Homo MR A27621. In kind it is functional. In short, it runs like this: (§1)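 Broth MIC under NCCLS standard conditions in Mueller-Hinton broth plus 2% NaCl. Inoculum was about 5×10⁵ CFU/mL, incubated at 35 °C for 24 h. The endpoint was the lowest drug concentration inhibiting all visible growth. Where the line states it, 50% calf serum was added.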

Experiment [5] has as its system Staphylococcus epidermidis. Kind of experiment: Minimum inhibitory concentration against Staphylococcus epidermidis / Imipenem A27368. In kind it is functional. In short, it runs like this:
(§2)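 Broth dilution MIC under standard NCCLS-recommended conditions. The MIC was read as the lowest drug concentration giving no visible growth. Where the line states it, 50% calf serum was added.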

Experiment [6] has as its system Staphylococcus haemolyticus. Kind of experiment: Minimum inhibitory concentration against Staphylococcus haemolyticus / Homo MR A27229. It counts as functional. In outline:
as §2

The subject of experiment [7] is Streptococcus pneumoniae. Description: Minimum inhibitory concentration against Streptococcus pneumoniae / Pen.I A27881. It counts as functional. In outline: as §2
Experiment [8] deals with Staphylococcus aureus. Description: Minimum inhibitory concentration against Staphylococcus aureus / Homo MR A27226. In kind it is functional. In outline:
as §1

Experiment [9] concerns Staphylococcus aureus. Kind of experiment: Minimum inhibitory concentration against Staphylococcus aureus A9606 with 50% calf serum. In kind it is functional. In short, it runs like this: as §2
The test system of experiment [10] is Staphylococcus aureus. Description: Minimum inhibitory concentration against Staphylococcus aureus / Hetero MR A27217. In kind it is functional. In short, it runs like this:
as §1

The test system of experiment [11] is Staphylococcus aureus. Kind of experiment: Minimum inhibitory concentration against Staphylococcus aureus / + 50% calf serum A27223. It counts as functional. In outline:
as §1

In experiment [12] the test system is Enterococcus faecalis. Description: Minimum inhibitory concentration against Enterococcus faecalis A20688. It counts as functional. In short, it runs like this: as §2
Experiment [13] relates to Staphylococcus haemolyticus. Kind of experiment: Minimum inhibitory concentration against Staphylococcus haemolyticus A21638. In kind it is functional. In short, it runs like this: as §2
Experiment [14] has as its system Staphylococcus aureus. Description: Minimum inhibitory concentration against Staphylococcus aureus / MR. P- A27225. It counts as functional. In outline: as §1
Experiment [15] has as its system Staphylococcus aureus. Description: Minimum inhibitory concentration against Staphylococcus aureus / Homo MR A27223. It counts as functional. In short, it runs like this: as §1
The subject of experiment [16] is Staphylococcus aureus. Description: Minimum inhibitory concentration against Staphylococcus aureus / Homo MR A27295. In kind it is functional. In outline:
as §1

Experiment [17] concerns Staphylococcus epidermidis. Kind of experiment: Minimum inhibitory concentration against Staphylococcus epidermidis / MR A25783. It counts as functional. In outline: as §2
Experiment [18] concerns Streptococcus pyogenes. Description: Minimum inhibitory concentration against Streptococcus pyogenes Todd Hewitt A9604. In kind it is functional. In short, it runs like this: as §2
Experiment [19] concerns Staphylococcus aureus. Kind of experiment: Minimum inhibitory concentration against Staphylococcus aureus / Pen.+ A9606. In kind it is functional. In short, it runs like this:
as §2

Experiment [20] deals with Staphylococcus aureus. Description: Minimum inhibitory concentration against Staphylococcus aureus / Pen.- A9497. It counts as functional. In short, it runs like this: as §2
Experiment [21] concerns Staphylococcus aureus. Kind of experiment: Minimum inhibitory concentration against Staphylococcus aureus / Hetero MR A27218. In kind it is functional. In short, it runs like this: as §1
Experiment [22] has as its system Enterococcus faecium. Kind of experiment: Minimum inhibitory concentration against Enterococcus faecium A24885. It counts as functional. In short, it runs like this:
as §2

Experiment [23] relates to Streptococcus pneumoniae. Description: Minimum inhibitory concentration against penicillin resistant Streptococcus pneumoniae A28272. It counts as functional.
In experiment [24] the test system is Staphylococcus aureus. Description: Minimum inhibitory concentration against Staphylococcus aureus A27218 with 50% calf serum. It counts as functional. In outline: as §1
For experiment [25], the system named is Staphylococcus epidermidis. Kind of experiment: Minimum inhibitory concentration against Staphylococcus epidermidis A24548. In kind it is functional. In short, it runs like this:
as §2

Experiment [26] relates to Staphylococcus aureus. Kind of experiment: Minimum inhibitory concentration against Staphylococcus aureus A20241 /MS/Pen. In kind it is functional. In short, it runs like this:
as §2

In experiment [27] the test system is Enterococcus faecium. Description: Minimum inhibitory concentration against Enterococcus faecium Amp. R. Vanco. S A28156. In kind it is functional. In short, it runs like this:
as §2

Experiment [28] has as its system Enterococcus faecalis. Description: Minimum inhibitory concentration against Enterococcus faecalis A20688 with 50% calf serum. In kind it is functional. In short, it runs like this: as §2
The subject of experiment [29] is Staphylococcus aureus. Description: Concentration required for 90% inhibitory activity against methicillin-resistant Staphylococcus aureus. It counts as functional. In short, it runs like this: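 Panel of 58 MRSA strains tested by NCCLS broth method in Mueller-Hinton broth with 2% NaCl. Inoculum about 5×10⁵ CFU/mL, 35 °C for 24 h. MICs read as no visible growth, and MIC90 derived across the panel.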

A short description of experiment [30]: Concentration required for the inhibitory activity against PBP2a.

Take `C[n+]1ccc(SCC2=C(C(=O)[O-])N3C(=O)[C@@H](NC(=O)CSc4cc(Cl)ccc4Cl)[C@H]3SC2)cc1CCCC(=O)O`: the MIC in experiment [1] was 4 µg/mL (≈ 6.22 µM); in [2] it was 8 µg/mL. Also, the ED50 in [3] amounted to 5.2 mg/kg.
For `Cc1cc(SCC2=C(C(=O)[O-])N3C(=O)[C@@H](NC(=O)CSc4cc(Cl)ccc4Cl)[C@H]3SC2)cc(CCC(=O)O)[n+]1CCO` the same measures were 2 µg/mL (≈ 2.97 µM), 4 µg/mL and 8.4 mg/kg.
In the case of `CSCCC[n+]1c(C)cc(SCC2=C(C(=O)[O-])N3C(=O)[C@@H](NC(=O)CSc4cc(Cl)ccc4Cl)[C@H]3SC2)cc1CCC(=O)O`, the minimum inhibitory concentration (MIC) came to 2 µg/mL (≈ 2.79 µM) in [1] and 4 µg/mL in experiment [2]. For the same compound, the ED50 in experiment [3] was above 25 mg/kg.
For `Cc1cc(SCC2=C(C(=O)[O-])N3C(=O)[C@@H](NC(=O)CSc4cc(Cl)ccc4Cl)[C@H]3SC2)cc(CCC(=O)O)[n+]1-c1cccc(O)c1` the same measures were 4 µg/mL (≈ 5.55 µM), 8 µg/mL and above 25 mg/kg.
`NCCC[n+]1ccc(SCC2=C(C(=O)O)N3C(=O)[C@@H](NC(=O)CSc4cc(Cl)ccc4Cl)[C@H]3SC2)cc1CCC(=O)O.O=C(O)C(F)(F)F.O=C([O-])C(F)(F)F`: the MIC was determined as 1 µg/mL in experiment [4]; 0.25 µg/mL in [5]; 2 µg/mL in experiment [6]; 0.003 µg/mL in [7]; 1 µg/mL in experiment [8]; 0.125 µg/mL in experiment [9]. Besides, the MIC was found to be 0.5 µg/mL in experiment [10]; 2 µg/mL in [11]; 0.5 µg/mL in experiment [12]; 0.06 µg/mL in [13]; 1 µg/mL in [14]; 2 µg/mL in experiment [15]. The MIC was determined as 4 µg/mL in experiment [16]; 0.25 µg/mL in experiment [17]; 0.003 µg/mL in experiment [18]; 0.125 µg/mL in experiment [19]; 0.007 µg/mL in experiment [20]; 2 µg/mL in experiment [1]. Also, the MIC in [21] was determined as 0.5 µg/mL; in experiment [22] it was 2 µg/mL; in experiment [23], 0.06 µg/mL; in experiment [24], 1 µg/mL; in [2] it was 2 µg/mL; in [25], 0.03 µg/mL. Moreover, the MIC in experiment [26] came to 0.125 µg/mL; in experiment [27], 64 µg/mL; in [28], 1 µg/mL. Besides, the ED50 in experiment [3] worked out at 2.1 mg/kg.
In the case of `Cl.NCCC[n+]1ccc(SCC2=C(C(=O)O)N3C(=O)[C@@H](NC(=O)CSc4cc(Cl)ccc4Cl)[C@H]3SC2)cc1.[Cl-]`, the MIC90 in experiment [29] came to 2 µg/mL. Further, the results for the MIC in experiment [1] and in [2] were 0.125 µg/mL and 2 µg/mL, respectively. Also, the IC50 in [30] came out at 1200 nM. Further, the ED50 in [3] was found to be 1.4 mg/kg.
As to `NCCC[n+]1ccc(SCC2=C(C(=O)O)N3C(=O)[C@@H](NC(=O)CSc4cc(Cl)nc(Cl)c4)[C@H]3SC2)cc1CCCC(=O)O.O=C(O)C(F)(F)F.O=C([O-])C(F)(F)F`, the MIC in [1] is 2 µg/mL; in [2], 4 µg/mL. Also, the ED50 in experiment [3] amounted to 4.3 mg/kg.
On to `Cc1cc(SCC2=C(C(=O)[O-])N3C(=O)[C@@H](NC(=O)CSc4cc(Cl)ccc4Cl)[C@H]3SC2)cc(CCC(=O)O)[n+]1C[C@@H](O)[C@H](O)[C@@H](O)C(O)O`, for which the MIC was determined as 8 µg/mL (≈ 10.3 µM) in experiment [1] and 16 µg/mL in experiment [2]. In experiment [3], the ED50 was above 20 mg/kg.
As for `CCCC[n+]1c(C)cc(SCC2=C(C(=O)[O-])N3C(=O)[C@@H](NC(=O)CSc4cc(Cl)ccc4Cl)[C@H]3SC2)cc1CCC(=O)O`, the MIC is 4 µg/mL (≈ 5.84 µM) in experiment [1] and 8 µg/mL in experiment [2]. Further, in experiment [3], the ED50 is above 23 mg/kg.
